Compound activity (PubChem)
rRNA inh HTS: selective bacterial rRNA inhibition in E. coli. 1.6% of 350,000 active. E. coli WT GFP vs humanized-ribosome RFP mutants, fluorescence, 24 h; stronger effect = lower value; DMSO median 0, no signal -100. GFP signal change (wild-type ribosome), % (test concentration not listed);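 active means significant combined selectivity score with lowered wild-type GFP, culture density cut under 30%, mutant RFP and density less affected; inactive means any of these conditions unmet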
RAD52 inh: inhibitors of human RAD52 DNA annealing; P43351; recombinant RAD52 DNA annealing, FRET fluorescence; inhibition, % at 18.7 µM; 0.46% of 360,000 active; AID 651710;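 active means every replicate showing at least 50% inhibition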
Target sequence (P43351 whole entry, looked up): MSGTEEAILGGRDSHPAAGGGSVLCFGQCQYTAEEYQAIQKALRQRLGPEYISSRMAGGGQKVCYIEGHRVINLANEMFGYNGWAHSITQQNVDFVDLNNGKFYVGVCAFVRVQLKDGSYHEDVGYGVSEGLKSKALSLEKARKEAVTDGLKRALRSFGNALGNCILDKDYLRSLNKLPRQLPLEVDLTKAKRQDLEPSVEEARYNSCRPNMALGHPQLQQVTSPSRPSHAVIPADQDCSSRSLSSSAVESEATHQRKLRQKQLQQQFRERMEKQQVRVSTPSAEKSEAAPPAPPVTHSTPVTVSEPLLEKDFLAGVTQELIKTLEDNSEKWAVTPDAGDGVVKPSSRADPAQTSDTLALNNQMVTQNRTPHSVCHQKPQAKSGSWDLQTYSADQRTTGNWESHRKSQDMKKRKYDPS
GSIS activator: GLuc luminescence reporter in INS-1E cells, primary screen for activators of glucose-dependent secretion of insulin. INS-1E GLuc reporter insulin secretion, 2-3 h. activation, % at 16.6 µM. 0.61% of 370,000 active. AID 743287;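 active means lowest replicate activation of at least 40%, so every replicate reaches that level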;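 further: 0% = median of neutral control wells and 100% = median of IBMX positive control wells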
MLL AF4-AF9 inh: MLL-AF4/AF9 protein interaction inhibition | P42568 | AlphaScreen, biotin-AF4 peptide binding to FLAG-AF9 | inhibition, % at 10 µM | 0.47% of 350,000 active | AID 651704;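 active means every replicate reaching a set inhibition limit, whatever the replicate mean, cut at about 25% in these data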;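 further: 0% = plate neutral control median and 100% = total signal loss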
E-sel inducer: E-selectin induction on HUVECs; AID 686992; activation, % at 7.58 µM; 0.37% of 260,000 active; HUVEC E-selectin immunofluorescence imaging; normalized: neutral wells 0, TNF-alpha wells 100; P16581;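 active means mean E-selectin-positive cell signal at least 10% of the positive control, reached in at least 60% of replicates, without over 20% cell loss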
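System: HUVEC, human umbilical vein endothelial cells; quantity: 3,000 cells/well; buffer or medium: EGM-2 medium, gelatin-coated wells; dosing: single-point compound dose; detection: immunofluorescence imaging; evaluation: % PE-positive cells; benchmarks: TNF-alpha, DMSO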
RAD54 branch: inhibitors of human RAD54 branch migration; RAD54 Holliday junction branch migration, FAM/BHQ fluorescence; AID 602329; 0.14% of 360,000 active; Q92698; inhibition, % at 10.4 µM;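 active means mean normalized replicate activity at least 40 and at least half of replicates scoring 40 or more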;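 further: 0% = median of neutral control wells and 100% = median of positive control wells; inhibitors cause a drop in the FAM fluorescence signal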
* hit, by the source's call; / = not tested or not shown. An excerpt weighted towards active compounds, which were near 2.6% of everything screened.

SMILES	rRNA inh HTS	RAD52 inh	GSIS activator	MLL AF4-AF9 inh	E-sel inducer	RAD54 branch
O=C(O)c1ccc(-n2nnnc2SCc2ccccc2F)cc1	-10	-16	61*	-2	0	11
CC1(C)Cc2c(sc3ncnc(NNC(=S)NCc4ccccc4)c23)CO1	-34*	0	4	-2	/	/
CCC(=O)N1C[C@@H](C)[C@H](OC)CN(C)C(=O)c2cc(NC(=O)c3ccc(OC)cc3)ccc2OC[C@H]1C	-1	/	-13	/	0	-8
O=C(Nc1cccnc1)c1ccccc1NS(=O)(=O)c1ccc(F)cc1	-32*	-13	-27	2	0	1
CCC(=O)N1C[C@H](C)[C@H](OC)CN(C)C(=O)c2ccc(NC(=O)Nc3ccccc3)cc2OC[C@@H]1C	-4	9	-13	0	0	1
O=C(C[C@H]1CC[C@H](NC(=O)c2ccccn2)[C@@H](CO)O1)NCc1cc(F)cc(F)c1	0	-3	-2	0	0	-1
Cc1noc(C)c1S(=O)(=O)Nc1ccc2c(c1)C(=O)N([C@@H](C)CO)C[C@@H](C)[C@@H](CN(C)C(=O)Nc1cccc3ccccc13)O2	0	3	-10	-1	-1	-3
CNC[C@H]1Oc2c(NS(=O)(=O)c3ccccc3)cccc2C(=O)N([C@H](C)CO)C[C@H]1C	2	-9	-3	-2	0	-7
COc1ccccc1-c1nnc(C2CCN(S(=O)(=O)c3ccccc3[N+](=O)[O-])CC2)o1	-18*	-7	-2	-7	/	3
Cc1ccc(SCc2[nH]nc3c2C(c2ccc(C)o2)C(C#N)=C(N)O3)cc1 (centres undefined)	-37*	-12	-7	-3	/	-9
COc1ccc(/C=C/C(=O)NC(=S)Nc2ccc(S(N)(=O)=O)cc2)cc1OC	24	7	44*	0	0	-7
O=C(C/C=N\OCc1ccc([N+](=O)[O-])cc1)Nc1ccc(Cl)cc1	-40*	-5	-5	-1	/	/
Cc1cc(C(=O)Nc2cccc3c2O[C@@H](CN(C)C(=O)NC(C)C)[C@@H](C)CN([C@H](C)CO)C3=O)n(C)n1	0	4	4	0	0	11
COc1ccc(CNCc2cccc(Oc3ccccc3)c2)cc1	-25*	5	-20	1	4	7
C(=C\c1ccccc1)/CN1CCN(C(c2ccccc2)c2ccccc2)CC1	-7	-11	-31	2	0	11
CS(=O)(=O)N1CCN(c2ccccc2NC(=O)c2ccc(Br)o2)CC1	2	-8	3	7	/	3
CO[C@H]1CN(C)C(=O)c2cc(NC(=O)NC3CCCCC3)ccc2OC[C@@H](C)N(C(C)=O)C[C@@H]1C	2	/	12	/	0	6
C[C@@H](NC(=O)C[C@@H]1C=C[C@@H](NC(=O)Cc2ccccn2)[C@@H](CO)O1)c1ccccc1	0	-5	3	7	0	0
CCOC(=O)Cc1csc(NC(=O)c2cccc(OC)c2)n1	/	/	/	/	/	3
CCCn1c2ccccc2c2nnc(SCCN3CCOCC3)nc21	-14	14	/	0	/	4
Cc1cc(=O)oc2cc(OC(C)C(=O)O)c(Cl)cc12 (centres undefined)	/	/	/	/	/	6
CC(C)OC(=O)NCCOC(=O)Nc1ccc(Cl)cc1	-21*	6	-39	3	0	/
COc1ccccc1Cn1c(=S)[nH]c2ccc(F)cc2c1=O	-14*	-12	-3	1	0	4
CCC(=O)Nc1ccc2c(c1)OC[C@@H](C)N(CC1CCCCC1)C[C@@H](C)[C@H](OC)CN(C)C2=O	-1	/	-6	/	/	/
C[C@@H]1CN([C@@H](C)CO)C(=O)c2cccc(NC(=O)c3ccncc3)c2O[C@@H]1CN(C)Cc1ccc(Oc2ccccc2)cc1	/	2	/	24	0	4
O=C(Cc1c(F)cccc1Cl)OCC(=O)N1CCN(c2ccccc2)CC1	-21*	-17	-1	2	/	-7
CCCC(=O)N1CC2(C1)CN(C(=O)Nc1c(C)noc1C)[C@@H](CO)c1c2c2ccc(OC)cc2n1C	1	/	26	-1	0	/
O=C(CCCn1c(SCc2cc(=O)n3cc(Cl)ccc3n2)nc2ccccc2c1=O)NCC1CCCO1 (centres undefined)	3	-4	32	-1	2	-8
